Activity calls are given as the source filed them.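 The calls were made as follows: active = inhibition of 50% or more; inactive = inhibition below 50%.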
Biological target: Diacylglycerol lipase-beta (Mus musculus) (UniProt Q91WC9)
Experiment: DAGLb inhibitors by competitive gel ABPP, late-stage follow-up, biochemical, in-gel fluorescence, overexpressed mouse DAGLb, triazole urea library (AID 602303)
Conditions: HEK293T membrane overexpressing mouse DAGLb, gel ABPP FP-Rh; at 0.5 µM; hits give high values
How it was run: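 Material: membrane proteome of HEK293T cells transiently overexpressing mouse DAGLb. Doses: single dose, test compound at 500 nM final. Schedule: compound pre-incubation 30 min then probe labeling 30 min, both 37 °C. Measured by: in-gel fluorescence after SDS-PAGE. Controls: DMSO-only enzyme as high control, blank gel region background as low.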

Sequence of Diacylglycerol lipase-beta (Mus musculus) (Q91WC9 whole entry, looked up): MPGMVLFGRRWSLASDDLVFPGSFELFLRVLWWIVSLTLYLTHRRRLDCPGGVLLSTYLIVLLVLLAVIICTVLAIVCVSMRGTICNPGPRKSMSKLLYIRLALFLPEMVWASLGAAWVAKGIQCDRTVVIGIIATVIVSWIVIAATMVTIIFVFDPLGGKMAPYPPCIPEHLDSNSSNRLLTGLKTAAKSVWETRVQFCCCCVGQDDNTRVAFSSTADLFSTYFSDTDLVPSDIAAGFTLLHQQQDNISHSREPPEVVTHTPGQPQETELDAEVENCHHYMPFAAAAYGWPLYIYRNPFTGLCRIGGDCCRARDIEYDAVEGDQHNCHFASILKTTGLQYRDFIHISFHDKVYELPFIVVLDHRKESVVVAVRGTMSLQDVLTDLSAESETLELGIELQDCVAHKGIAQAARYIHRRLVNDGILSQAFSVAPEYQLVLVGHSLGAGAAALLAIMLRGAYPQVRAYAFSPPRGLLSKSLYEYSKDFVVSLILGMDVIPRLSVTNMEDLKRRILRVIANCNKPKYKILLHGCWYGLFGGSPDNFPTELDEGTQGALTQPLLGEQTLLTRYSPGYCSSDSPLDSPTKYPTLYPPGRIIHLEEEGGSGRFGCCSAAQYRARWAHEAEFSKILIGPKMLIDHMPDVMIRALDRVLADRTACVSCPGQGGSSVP

Structure (SMILES)	inhibition
O=C(N1CCc2ccccc2C1)n1ncc(C(O)(c2ccccc2)c2ccccc2)n1	35% (inactive)
O=C(N1CCOCC1)n1ncc(C(O)(c2ccccc2)c2ccccc2)n1	15% (inactive)
CC1CCN(C(=O)n2ncc(C(O)(c3ccccc3)c3ccccc3)n2)CC1	10% (inactive)
CCN(CC)C(=O)n1ncc(C(O)(c2ccccc2)c2ccccc2)n1	5% (inactive)
CC(C)(C)C1CCN(C(=O)n2nccn2)CC1	35% (inactive)
CC(C)(C)C1CCN(C(=O)n2ncc(C(O)(c3ccccc3)c3ccccc3)n2)CC1	45% (inactive)
O=C(N1CCCC1)n1ccnn1	30% (inactive)
CCN(CC)C(=O)n1ccnn1	0% (inactive)
CCC1CCCCN1C(=O)n1ncc(C(O)(c2ccccc2)c2ccccc2)n1 (configuration not stated)	10% (inactive)
COc1ccc2cc(-c3cnn(C(=O)N4CCCCC4)n3)ccc2c1	20% (inactive)
O=C(N(c1ccccc1)c1ccccc1)n1ccnn1	5% (inactive)
O=C(N1CCCC1)n1ncc(-c2ccc([N+](=O)[O-])cc2)n1	35% (inactive)
O=C(N1CCCC1)n1ncc(-c2ccccc2)n1	35% (inactive)
O=C(N1CCCCC1)n1ncc(-c2ccc(Oc3ccccc3)cc2)n1	40% (inactive)
O=C(N1CCCCC1)n1ccnn1	20% (inactive)
O=C(N1CCCCC1)n1ncc(C(O)(c2ccccc2)c2ccccc2)n1	10% (inactive)

Structure (SMILES)	inhibition
C=CCN(CC=C)C(=O)n1ncc(-c2ccccc2)n1	5% (inactive)
CC(C)(O)c1cnn(C(=O)N2CCC(C(C)(C)C)CC2)n1	45% (inactive)
O=C(n1ccnn1)n1c2ccccc2c2ccccc21	25% (inactive)
O=C(N1CCOCC1)n1ncc(-c2ccc(OC(F)(F)F)cc2)n1	40% (inactive)
O=C(N1CCC(C(O)(c2ccccc2)c2ccccc2)CC1)n1nccn1	15% (inactive)
C=CCN(CC=C)C(=O)n1ncc(C(O)(c2ccccc2)c2ccccc2)n1	60%
O=C(N1CCCC1)n1ncc(-c2ccc(Oc3ccccc3)cc2)n1	45% (inactive)
CC(C)(C)C1CCN(C(=O)n2ncc(C3(O)CCCCC3)n2)CC1	20% (inactive)
CN(C(=O)n1ccnn1)c1ccccc1	25% (inactive)
C=CCN(CC=C)C(=O)n1ncc(-c2cc(F)cc(F)c2)n1	25% (inactive)
COc1ccc2cc(-c3cnn(C(=O)N4CCCC4)n3)ccc2c1	20% (inactive)
O=C(N1CCCC1)n1ncc(-c2cc(F)cc(F)c2)n1	10% (inactive)
CC(C)(O)c1cnn(C(=O)N2CCCCC2)n1	25% (inactive)
O=C(N1CCCC1)n1ncc(C(O)(c2ccccc2)c2ccccc2)n1	0% (inactive)
O=C(N1CCC(Cc2ccccc2)CC1)n1ncc(C(O)(c2ccccc2)c2ccccc2)n1	30% (inactive)
C=CCN(CC=C)C(=O)n1ncc(-c2ccc(OC(F)(F)F)cc2)n1	50%

Results, then the compound that gave them:

inhibition	Structure (SMILES)
5% (inactive)	O=C(N1CCCCC1)n1ncc(C(O)c2ccccc2)n1 (configuration not stated)
65%	O=C(N(c1ccccc1)c1ccccc1)n1ncc(C(O)(c2ccccc2)c2ccccc2)n1
25% (inactive)	C=CCN(CC=C)C(=O)n1ccnn1
95%	O=C(N1CCCCC1Cc1ccccc1)n1ncc(C(O)(c2ccccc2)c2ccccc2)n1 (configuration not stated)
25% (inactive)	O=C(N1CCCC1)n1ncc(-c2ccc(-c3ccccc3)cc2)n1
30% (inactive)	O=C(N1CCC(C(O)(c2ccccc2)c2ccccc2)CC1)n1ncc(C(O)(c2ccccc2)c2ccccc2)n1
40% (inactive)	O=C(N1CCOCC1)n1ccnn1
0% (inactive)	COC1CCN(C(=O)n2ncc(C(O)(c3ccccc3)c3ccccc3)n2)CC1
0% (inactive)	CN(C)C(=O)n1ccnn1
35% (inactive)	CN1CCN(C(=O)n2ccnn2)CC1
35% (inactive)	CC1CCN(C(=O)n2ncc(C(C)(C)O)n2)CC1
30% (inactive)	O=C(N1CCCC1)n1ncc(-c2ccc(Cl)c(Cl)c2)n1
25% (inactive)	CC(C)(O)c1cnn(C(=O)N2CCCC2)n1
15% (inactive)	O=C(OC(c1ccccc1)c1cnn(C(=O)N2CCCCC2)n1)N1CCCCC1 (configuration not stated)
5% (inactive)	COCCCC1CCCCN1C(=O)n1ncc(C(O)(c2ccccc2)c2ccccc2)n1 (configuration not stated)
15% (inactive)	COCC1CCCCN1C(=O)n1ncc(C(O)(c2ccccc2)c2ccccc2)n1 (configuration not stated)
25% (inactive)	O=C(N1CCCC1)n1ncc(C2(O)CCCCC2)n1
15% (inactive)	O=C(N1CCCC1)n1ncc(-c2ccc(OC(F)(F)F)cc2)n1
0% (inactive)	O=C(N1CCOCC1)n1ncc(-c2ccccc2)n1
20% (inactive)	O=C(N1CCOCC1)n1ncc(-c2cc(F)cc(F)c2)n1

From PubChem BioAssay AID602303 (The Scripps Research Institute Molecular Screening Center, 2012)
